According to ChEMBL document CHEMBL5154945, “Discovery and Optimization of Pyrrolopyrimidine Derivatives as Selective Disruptors of the Perinucleolar Compartment, a Marker of Tumor Progression toward Metastasis” (J Med Chem, 2022):
pIC50: −log10 of the molar value.

Key:
PC-3M = assay: Anticancer activity in human PC-3M cells expressing PTB/GFP fusion protein assessed as perinucleolar compartment disassembly and measured after 24 hrs by Hoechst 33342 staining based microscopic method; type: functional, cell-based; settings: for pIC50: read-out: IC50; for IC50: read-out: pIC50 (converted)
In short: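 Imaged by high-content microscopy. Nuclei with PNC spots ≥3 and >0 scored positive. PNC prevalence % = PNC-positive nuclei/total nuclei ×100, normalized to DMSO (0% activity) and 0% PNC (−100%). IC50 from concentration-response.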

[1] = Permeability of the compound at pH 7.4 incubated for 30 mins by UV plate reader based PAMPA assay; settings: for Papp at 0.5 h: PAMPA, pH 7.4; for permeability: pampa, pH 7.4, 0.5 h
[2] = Microsomal stability in CD1 mouse liver microsomes assessed as half life measured upto 60 mins in presence of NADPH by LC-MS analysis; settings: for half-life at 1 h: CD1, mouse, liver microsomes; for t1/2: mouse, microsomes, 1 h

COc1ccc(Cn2c(-c3ccccc3)c(-c3ccccc3)c3c(=N)n(CCO)cnc32)cc1
pIC50 (PC-3M): 5.55 | IC50 (PC-3M): 2.82 µM | Papp at 0.5 h [1]: > 1000 ×10⁻⁶ cm/s | half-life at 1 h [2]: 31.1 min

N=c1c2c(-c3ccccc3)c(-c3ccccc3)n(CCc3ccccc3)c2ncn1CCO
IC50 (PC-3M): 1.32 µM | permeability [1]: > 1000 10^-6 cm/s | t1/2 [2]: 32.6 min

N=c1c2c(-c3ccccc3)c(-c3ccccc3)n(CCc3ccccc3)c2ncn1CC1CCOCC1
pIC50 (PC-3M): 5.00 | permeability [1]: 1229.2 10^-6 cm/s | t1/2 [2]: 7.3 min

N=c1c2c(-c3ccccc3)c(-c3ccccc3)n(Cc3ccccc3)c2ncn1CC1COC1
pIC50 (PC-3M): < 4.70 | Papp at 0.5 h [1]: 7.2 ×10⁻⁶ cm/s | half-life at 1 h [2]: 113 min

N=c1c2c3c(n(CCc4ccccc4)c2ncn1[C@H]1CC[C@H](O)CC1)CCCC3
pIC50 (PC-3M): < 4.70 | permeability [1]: 204.6 10^-6 cm/s | t1/2 [2]: 86.5 min

N=c1c2c(-c3ccccc3)c(-c3ccccc3)n(CCc3ccccc3)c2ncn1CC1CCCO1 (configuration not stated)
IC50 (PC-3M): 7.94 µM | permeability [1]: > 1000 10^-6 cm/s | t1/2 [2]: 8.4 min

N=c1c2c3c(n(CCc4ccccc4)c2ncn1CCCO)CCCC3
pIC50 (PC-3M): < 4.70 | Papp at 0.5 h [1]: 883 ×10⁻⁶ cm/s | half-life at 1 h [2]: 4.5 min

N=c1c2c(-c3ccccc3)c(-c3ccccc3)n(Cc3ccccc3)c2ncn1CC1CCCO1 (configuration not stated)
IC50 (PC-3M): 9.33 µM | permeability [1]: > 1000 10^-6 cm/s | t1/2 [2]: 6.5 min

N=c1c2c3c(n(CCc4ccccc4)c2ncn1C1CCOCC1)CCCC3
pIC50 (PC-3M): < 4.70

COCCn1cnc2c(c(-c3ccccc3)c(-c3ccccc3)n2Cc2ccccc2)c1=N
IC50 (PC-3M): 9.33 µM | permeability [1]: > 1000 10^-6 cm/s | t1/2 [2]: 9.5 min

C[C@H]([C@@H](O)c1ccccc1)n1cnc2c(c(-c3ccccc3)c(-c3ccccc3)n2Cc2ccccc2)c1=N
pIC50 (PC-3M): < 4.70 | permeability [1]: 606 10^-6 cm/s | t1/2 [2]: 6.4 min

N=c1c2c(-c3ccccc3)c(-c3ccccc3)n(CCc3ccccc3)c2ncn1CC1CCOC1 (configuration not stated)
IC50 (PC-3M): 10.7 µM | permeability [1]: > 1000 10^-6 cm/s | t1/2 [2]: 6.9 min

N=c1c2c(-c3ccccc3)c(-c3ccccc3)n(Cc3ccccc3)c2ncn1[C@H](CO)Cc1ccccc1
pIC50 (PC-3M): < 4.70 | permeability [1]: < 1 10^-6 cm/s | t1/2 [2]: 5.5 min

N=c1c2c(-c3ccccc3)c(-c3ccccc3)n(CC3CCCCC3)c2ncn1C1CCOCC1
IC50 (PC-3M): 2 µM

N=c1c2c(-c3ccccc3)c(-c3ccccc3)n(CCc3ccccc3)c2ncn1CCCCO
pIC50 (PC-3M): 5.35 | IC50 (PC-3M): 4.47 µM | Papp at 0.5 h [1]: > 1000 ×10⁻⁶ cm/s | half-life at 1 h [2]: 6.6 min

N#Cc1c(-c2ccccc2)c(-c2ccccc2)n(Cc2ccccc2)c1N
pIC50 (PC-3M): < 4.70 | permeability [1]: 62 10^-6 cm/s | t1/2 [2]: 13.3 min

N=c1c2c(-c3ccccc3)c(-c3ccccc3)n(CC3CC3)c2ncn1CC1CCOCC1
IC50 (PC-3M): 33.9 µM | permeability [1]: > 1000 10^-6 cm/s | t1/2 [2]: 16.3 min

N=c1c2c(-c3ccccc3)c(-c3ccccc3)n(CC3CC3)c2ncn1C1CCOCC1
IC50 (PC-3M): 0.832 µM | permeability [1]: > 1000 10^-6 cm/s | t1/2 [2]: 68 min

N=c1c2c(-c3ccccc3)c(-c3ccccc3)n(Cc3ccccc3)c2ncn1CCCN1CCN(c2ccccc2)CC1
IC50 (PC-3M): 23.4 µM | permeability [1]: > 1000 10^-6 cm/s | t1/2 [2]: 14 min

N=c1c2c(-c3ccccc3)c(-c3ccccc3)n(Cc3ccccc3)c2ncn1CCN
pIC50 (PC-3M): < 4.70 | permeability [1]: 164.7 10^-6 cm/s

N=c1c2c(-c3ccccc3)c(-c3ccccc3)n(Cc3ccccc3)c2ncn1CCCCO
IC50 (PC-3M): 4.27 µM | permeability [1]: > 1000 10^-6 cm/s | t1/2 [2]: 7.7 min

N=c1c2c(-c3ccccc3)c(-c3ccccc3)n(Cc3ccccc3)c2ncn1CC1CCOCC1
IC50 (PC-3M): 10.7 µM | permeability [1]: > 1000 10^-6 cm/s | t1/2 [2]: 7.1 min

N=c1c2c(-c3ccccc3)c(-c3ccccc3)n(CC3CC3)c2ncn1CCCO
pIC50 (PC-3M): 5.20 | permeability [1]: > 1000 10^-6 cm/s | t1/2 [2]: 25.4 min

CCO/C=N/c1c(C#N)c(-c2ccccc2)c(-c2ccccc2)n1Cc1ccccc1
pIC50 (PC-3M): < 4.70

COc1ccc(Cn2c(-c3ccccc3)c(-c3ccccc3)c3c(=N)n(CCCO)cnc32)cc1
IC50 (PC-3M): 2.14 µM | permeability [1]: > 1000 10^-6 cm/s | t1/2 [2]: 19.9 min

COc1ccc(-c2c(-c3ccc(OC)cc3)n(Cc3ccccc3)c3ncn([C@H]4CC[C@H](O)CC4)c(=N)c23)cc1
pIC50 (PC-3M): < 4.70 | permeability [1]: 196 10^-6 cm/s

N=c1c2c(-c3ccccc3)c(-c3ccccc3)n(Cc3ccc(S(N)(=O)=O)cc3)c2ncn1C1CCOCC1
IC50 (PC-3M): 1.17 µM | Papp at 0.5 h [1]: > 1000 ×10⁻⁶ cm/s | t1/2 [2]: 70 min

COc1ccc(-c2c(-c3ccc(OC)cc3)n(Cc3ccccc3)c3ncn(CCO)c(=N)c23)cc1
pIC50 (PC-3M): < 4.70 | permeability [1]: > 1000 10^-6 cm/s | t1/2 [2]: 73.2 min

CO[C@H]1CC[C@H](n2cnc3c(c(-c4ccccc4)c(-c4ccccc4)n3Cc3ccc(OC(F)(F)F)cc3)c2=N)CC1
IC50 (PC-3M): 1.1 µM

N=c1c2c(-c3ccccc3)c(-c3ccccc3)n(Cc3ccccc3)c2ncn1[C@@H]1CCCC[C@H]1O (relative stereo)
IC50 (PC-3M): 0.501 µM | permeability [1]: > 1000 10^-6 cm/s | t1/2 [2]: 28.8 min

N=c1c2c(-c3ccccc3)c(-c3ccccc3)n(Cc3ccccc3)c2ncn1CCNc1ccncc1
IC50 (PC-3M): 6.61 µM | permeability [1]: 445.1 10^-6 cm/s | t1/2 [2]: 29.9 min

COc1ccc(-c2c(-c3ccc(OC)cc3)n(Cc3ccccc3)c3ncn([C@@H]4CCCC[C@H]4O)c(=N)c23)cc1 (mixture of isomers)
pIC50 (PC-3M): < 4.70 | permeability [1]: > 1000 10^-6 cm/s | t1/2 [2]: 29.2 min

N=c1c2c(-c3ccccc3)c(-c3ccccc3)n(CCc3ccccc3)c2ncn1C[C@@H]1CCCC[C@H]1O (relative stereo)
pIC50 (PC-3M): 5.57 | IC50 (PC-3M): 0.955 µM | t1/2 [2]: 4.3 min

N=c1c2c(-c3ccccc3)c(-c3ccccc3)n(CC3CCCCC3)c2ncn1[C@H]1CC[C@H](O)CC1
IC50 (PC-3M): 2.75 µM

CO[C@H]1CC[C@H](n2cnc3c(c(-c4ccccc4)c(-c4ccccc4)n3Cc3ccccc3)c2=N)CC1
IC50 (PC-3M): 0.251 µM

COc1ccc(Cn2c(-c3ccccc3)c(-c3ccccc3)c3c(=N)n(C4CCOCC4)cnc32)cc1
IC50 (PC-3M): 0.174 µM

N=c1c2c(-c3ccccc3)c(-c3ccccc3)n(CCc3ccccc3)c2ncn1C1CCOCC1
pIC50 (PC-3M): 6.02 | IC50 (PC-3M): 10 µM | permeability [1]: > 1000 10^-6 cm/s | t1/2 [2]: 14.5 min

COc1ccc(CCn2cnc3c(c(-c4ccccc4)cn3Cc3ccccc3)c2=N)cc1OC
pIC50 (PC-3M): < 4.70 | permeability [1]: > 1000 10^-6 cm/s | t1/2 [2]: 2.9 min

N=c1c2c(-c3ccccc3)c(-c3ccccc3)n(Cc3ccccc3)c2ncn1CC1CCOC1 (configuration not stated)
IC50 (PC-3M): 10.7 µM | permeability [1]: > 1000 10^-6 cm/s | t1/2 [2]: 5.3 min

N=c1c2c(-c3ccccc3)c(-c3ccccc3)n(CC3CCCCC3)c2ncn1CCCO
IC50 (PC-3M): 26.9 µM | permeability [1]: > 1000 10^-6 cm/s

N=c1c2c(-c3ccccc3)c(-c3ccccc3)n(Cc3ccc(OC(F)(F)F)cc3)c2ncn1CCCO
IC50 (PC-3M): 4.37 µM | permeability [1]: > 1000 10^-6 cm/s

CN(C)CCn1cnc2c(c(-c3ccccc3)c(-c3ccccc3)n2Cc2ccccc2)c1=N
IC50 (PC-3M): 2.95 µM | permeability [1]: 1358 10^-6 cm/s | t1/2 [2]: 14.3 min

N=c1c2c(-c3ccc4c(c3)OCO4)c(-c3ccc4c(c3)OCO4)n(Cc3ccccc3)c2ncn1C1CCOCC1
pIC50 (PC-3M): < 4.70

N=c1c2c(-c3ccccc3)c(-c3ccccc3)n(Cc3ccccc3)c2ncn1C1CCN(Cc2ccccc2)CC1
IC50 (PC-3M): 5.01 µM | t1/2 [2]: 32.2 min

N=c1c2c(-c3ccccc3)c(-c3ccccc3)n(Cc3ccc(S(N)(=O)=O)cc3)c2ncn1CCCO
permeability [1]: < 1 10^-6 cm/s | t1/2 [2]: 26.7 min

O[C@H]1CC[C@H](Nc2ncnc3c2c(-c2ccccc2)c(-c2ccccc2)n3Cc2ccccc2)CC1
pIC50 (PC-3M): < 4.70

OCCCNc1ncnc2c1c(-c1ccccc1)c(-c1ccccc1)n2Cc1ccccc1
pIC50 (PC-3M): < 4.70

COc1ccc(-c2c(-c3ccc(OC)cc3)n(Cc3ccccc3)c3ncn([C@H]4CC[C@H](OC)CC4)c(=N)c23)cc1
pIC50 (PC-3M): < 4.70 | permeability [1]: > 1000 10^-6 cm/s

COc1ccc(-c2c(-c3ccc(OC)cc3)n(Cc3ccccc3)c3ncn(CCCO)c(=N)c23)cc1
pIC50 (PC-3M): < 4.70 | Papp at 0.5 h [1]: > 1000 ×10⁻⁶ cm/s
